# Screens (PubChem BioAssay)
# A selection: hits, their analogues and other compounds. The true share with any hit is near 2.3%.
# PGC1a acetyl inh = inhibitors of PGC1a acetylation signal, primary screen, cell-based, U2OS, AlphaScreen, inhibitor mode | AlphaScreen anti-acetyl-lysine; with virally co-expressed GCN5 acetyltransferase | inhibition, % at 15.6 µM | 0.17% of 350,000 active;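 active = every replicate shows inhibition of at least 40%; inconclusive = mean inhibition at least 40% but some replicate below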;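 also: 0% = neutral control wells and 100% = positive control wells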
# HIV Env fusion = inhibitors of HIV-1 Env-driven cell-cell fusion, primary screen, HeLa-JRFL effector, CEM21 target cells, luciferase; inhibition, % at 12.3 µM; 1.1% of 360,000 active; AID 651610, 2012;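 active = mean replicate inhibition score of at least 50 and every replicate individually at or above 50; inconclusive = only one of the two criteria met; inactive = mean below 50 and not all replicates reaching 50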;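 also: 0% = plate neutral controls and 100% = maraviroc near 300 nM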
# PAX8 inh HTS = inhibitors of PAX8-driven TPO luciferase reporter, primary screen, RMG-I cells, single concentration | SteadyGlo, 24 h | inhibition, % at 12.6 µM | 1.2% of 360,000 active | AID 652154, 2013;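 active = mean replicate inhibition at least 60% with every replicate also reaching 60%; inconclusive = only one of the two criteria is met; inactive = mean below 60% and not all replicates reaching 60%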;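 also: luciferase light reporting Pax8 driven TPO promoter activity; plate controls were median of neutral control wells for no effect and mitoxantrone controls for full effect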
# EWS-Fli inh = EWS/Fli-driven NR0B1 reporter inhibitors, primary screen, A673 cells, NR0B1 luciferase, luminescence, MLPCN library; viability-normalised; inhibition, % at 12.6 µM; 0.67% of 350,000 active; AID 651661, 2012;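 active = mean inhibition of at least 50% after viability correction, with every replicate also passing that limit; inconclusive = mean reaches 50% but only one of two replicates passes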;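 also: firefly luciferase signal divided by Alamar Blue viability fluorescence both relative to DMSO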
# CFTR F508del cor = F508del CFTR correction, initial screen, CFBE line, single point. CFBE cells, YFP halide quenching; stimulated with forskolin plus potentiator P3; % fluorescence drop versus neutral controls. activity (quench increase), % at 7.58 µM. 0.36% of 350,000 active. AID 720511, 2013;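 active = mean added fluorescence quench of at least 8% versus neutral control, with both replicates also reaching 8%; inconclusive = only one of the mean or replicate conditions met; inactive = mean below 8% and not both replicates reaching 8%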;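 also: cells transiently co-express mutant CFTR-F508del with the halide-sensitive YFP; corrector assay measuring rescue of mutant channel to the surface after 24 h compound exposure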
# FN deposit inh = inhibitors of fibronectin matrix deposition, primary screen, AH1F cells, Alexa488-fibronectin fluorescence, plate reader; AH1F fibroblasts, overnight; inhibition, % at 12.6 µM; 0.086% of 350,000 active; AID 743247, 2014;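 active = mean inhibition across replicates of 30% or more, regardless of how many single replicates reach that level; inconclusive = mean under 30% yet at least half of replicates reach 30%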;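 also: positive control wells lacked labelled fibronectin entirely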
#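 Test system: AH1F fibroblast monolayer depositing Alexa488-labelled fibronectin into matrix. Input: 10000 cells per well. Technique: fluorescence, ex 485 nm, em 525 nm. Buffer or medium: DMEM plus 2% serum, read in PBS. Timing: 1 h cell adhesion before compound, then overnight fibronectin incubation. Compound: single dose, pinned. Read-out basis: inhibition from reduced deposited-fibronectin fluorescence.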
# The depositor's hits bear a star; i = inactive; ? = inconclusive; . = no result shown; [ ] = dose if it differs, or a comment.
SMILES,PGC1a acetyl inh,HIV Env fusion,PAX8 inh HTS,EWS-Fli inh,CFTR F508del cor,FN deposit inh
CN1C(=O)c2cc(NC(=O)C3CCCC3)ccc2OC[C@@H]2O[C@H](CC(=O)NCc3ccccc3F)CC[C@@H]21,-4,.,-2,4,0,-3
COc1cccc(N2CCN(c3nc(-c4ccccc4C)cc(=O)[nH]3)CC2)c1,.,-336,70*,11,0,1
CC(C)(C)N(Cc1ccccc1)C(=O)c1cc2ccccc2o1,-10,19,-16,19,10.0*,6
O=C(N=Nc1c(O)[nH]c2ccc(Br)cc12)c1ccccc1-n1cccc1,-36,.,.,45,13*,.
COC(=O)c1cc(C(=O)c2ccc(C(C)(C)C)cc2)c[nH]1,.,-2,-76,-95,-2,43*
CC(=O)c1cccc(NC(=O)Nc2cccnc2)c1,50.3*,?,.,.,.,.
CCOc1ccc(OCC)c(NC(=O)CN2CCN(c3cc(C)ccc3C)CC2)c1,-10,61*,.,.,.,12
COc1ccc(NC(=O)C2(C)Cc3c(-c4ccc(NC(C)=O)cc4)ccnc3O2)cn1 (stereo unspecified),24,-14,11,-5,2,4
COc1ccc(CN(C)C[C@@H]2Oc3ccc(NC(=O)CCCN(C)C)cc3C(=O)N([C@@H](C)CO)C[C@H]2C)cc1,3,.,1,-4,2,.
O=C1NC(Cc2ccc(O)cc2)c2nc3cc(F)c(F)cc3c(=O)n2-c2cc3ccccc3cc21 (stereo unspecified),.,10,42,21,3,4
Cc1ccc2nc3n(c(=O)c2c1)-c1cc2ccccc2cc1C(=O)NC3Cc1ccc(O)cc1 (stereo unspecified),-2,.,50,62*,-1,8
Cc1ccc(C(=O)O/N=C/c2c(N3CCOCC3)n(C)c3ccccc23)cc1,.,?,-28,.,.,12
CN(C)c1ccc(-c2ccnc3c2CC(C)(C(=O)Nc2cccc(OC(F)(F)F)c2)O3)cc1 (stereo unspecified),.,-6,1,9,-3,19
NS(=O)(=O)c1cc(C2(O)NC(=O)c3ccccc32)ccc1Cl (stereo unspecified),-6,10,-18,-4,11*,-5
COc1cccc(-c2ccc([C@@H]3[C@H]4CN(C(=O)C5CC5)CC(=O)N4[C@H]3CO)cc2)c1,-9,.,11,8,4,1
O=C(C1CC1)N1CC(=O)N2[C@H](CO)[C@@H](c3ccc(C#Cc4cccc(F)c4)cc3)[C@H]2C1,-11,.,-7,5,1,8
CC(=O)Nc1cccc(-c2ccnc3c2CC(C)(C(=O)Nc2ccc4c(c2)OCO4)O3)c1 (stereo unspecified),-70,-19,-5,49,10*,-6
CC(=O)Nc1cccc(-c2ccnc3c2CC(C)(C(=O)Nc2ccc(Cl)cc2)O3)c1 (stereo unspecified),.,-29,56,62*,8,13
CC(=O)Nc1ccc(C2(c3ccc(NC(C)=O)cc3)NC(=O)c3ccccc32)cc1,-2,7,-10,-6,2,0
Cc1ccc2c(c1)-n1c(nc3ccccc3c1=O)C(Cc1ccc(O)cc1)NC2=O (stereo unspecified),.,5,9,2,-6,4
CCOC(=O)c1ccc(-n2[nH]c(-c3ccccc3)cc2=O)cc1,11,58*,.,.,.,.
O=C(Nc1ccc2c(c1)OCO2)C1Cc2c(-c3ccc4c(c3)OCO4)ccnc2O1 (stereo unspecified),-5,-10,30,53*,0,24
CC(C)(C)OC(=O)NCCCCCc1cn(CC(=O)NCCCCCCCCCCC(=O)N2CCN(C(=O)OC(C)(C)C)CC2)nn1,.,57*,-3,24,-4,-2
COc1ccccc1CC1(C)C(=O)Nc2ccc(S(=O)(=O)NC3CCCCC3)cc21 (stereo unspecified),.,56*,-9,-8,5,5
NC1=C(Br)C(=O)c2ncccc2C1=O,87*,?,131*,20,-5,9
SMILES,PGC1a acetyl inh,HIV Env fusion,PAX8 inh HTS,EWS-Fli inh,CFTR F508del cor,FN deposit inh
Cc1cccc(N2CCN(C(=O)c3cccc(N4CCCC4=O)c3)C(C)C2)c1 (stereo unspecified),-10,13,27,60*,7,6
CC(=O)N1CCc2c(sc(NC(=O)c3ccc([N+](=O)[O-])o3)c2C(N)=O)C1,.,i,87*,42,-3,19
O=C(Nc1ccc(Cl)cc1)C1CCCN(C2=NS(=O)(=O)c3ccccc32)C1 (stereo unspecified),8,70*,37,-3,4,3
N#C/C(=C(/O)c1ccc([N+](=O)[O-])s1)c1nc2ccccc2[nH]1,0,?,20,-19,4,-6
Cc1ccc(S(=O)(=O)Nc2ccc3c(c2)C(=O)N([C@H](C)CO)C[C@@H](C)[C@@H](CN(C)C(=O)C2CCCCC2)OCCCC[C@H](C)O3)cc1,3,-8[16.7 µM],-1,4,4,-1
Cc1ccc(S(=O)(=O)N(C)C[C@H]2Oc3ncc(-c4ccccc4)cc3C(=O)N([C@@H](C)CO)C[C@H]2C)cc1,31,-1[16.7 µM],.,-3,0,-2
O=C(C[C@@H]1CC[C@@H](NC(=O)Nc2cccc(F)c2)[C@H](CO)O1)NCC1CCCCC1,5,-7[16.7 µM],3,-1,-2,1
COc1cccc(S(=O)(=O)N2CC[C@@H]3[C@H](CO)Nc4ccc(C#Cc5ccccc5)cc4[C@@H]32)c1,-18,.,-4,3,4,4
Oc1[nH]c2ccc(Br)cc2c1N=NC(=S)Nc1ccc(F)cc1,-1,33,70*,44,?,-8
C=CC[C@H](CC(=O)N(CCO)Cc1ccccc1)C(=O)N[C@@H](COC(=O)[C@@H](CC=C)Cc1ccc(F)cc1)Cc1c[nH]c2ccccc12,.,-180,69*,0,1,-14
CN(Cc1ccccc1)C(=O)c1cc2ccccc2o1,.,.,.,9,2,.
CO[C@@H]1CN(C)C(=O)c2ccc(NC(=O)c3nc4ccccc4s3)cc2OC[C@@H](C)N(Cc2cncnc2)C[C@H]1C,4,.,-14,-66,-1,-10
CC(C)(C)c1ccc(C(=O)NCCN2CCOCC2)cc1,65*,3,-2,-13,-1,8
COc1ccc(NC(=O)N2CC3(C2)CN(CC2CC2)[C@H](CO)c2c3c3ccc(OC)cc3n2C)cc1,-2,.,-31,-3,0,.
